Rpn11 inh: Rpn11 (human) deubiquitinase inhibition; human 26S proteasome, Ub4-pepOG fluorescence polarization; 20S core pre-blocked with epoxomicin; calls only at 20 µM; 360,000 tested, 0.59% active; AID 588493;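 active = inhibition at 20 µM, scaled to each plate's controls, above about 33%, limit read from the data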
HNF4A DNA FP: change in binding of human HNF4 alpha to DNA. P41235. HNF4a-FITC DNA binding, fluorescence polarization, 1 h. activity change, % at 10 µM. 360,000 tested, 0.3% active. AID 1224865; in the data active = activity change above about 30%, passing the limit was not always enough
Target sequence (P41235 whole entry, looked up): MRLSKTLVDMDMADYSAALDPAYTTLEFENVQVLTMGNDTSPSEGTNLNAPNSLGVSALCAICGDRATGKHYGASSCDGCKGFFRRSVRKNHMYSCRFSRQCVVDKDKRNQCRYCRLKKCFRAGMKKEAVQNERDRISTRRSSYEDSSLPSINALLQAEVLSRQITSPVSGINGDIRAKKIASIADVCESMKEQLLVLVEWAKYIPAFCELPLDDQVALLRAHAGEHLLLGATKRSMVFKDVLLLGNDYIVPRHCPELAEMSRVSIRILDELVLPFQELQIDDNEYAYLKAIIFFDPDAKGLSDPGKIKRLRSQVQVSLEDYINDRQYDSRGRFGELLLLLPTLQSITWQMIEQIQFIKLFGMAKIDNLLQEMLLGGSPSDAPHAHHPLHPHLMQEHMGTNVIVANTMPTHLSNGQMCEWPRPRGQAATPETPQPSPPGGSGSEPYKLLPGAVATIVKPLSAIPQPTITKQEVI
CSN inh: inhibitors of human CSN-mediated cullin deneddylation | inhibition, % at 12.5 µM | Purified CSN, SCF-Nedd8-OG deneddylation, fluorescence polarization | 360,000 tested, 0.38% active | Q92905;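 active = pattern-corrected inhibition above about 35%, with an unprinted fluorescence ratio check between 0.5 and 1.5, limit read from the data, passing the limit was not always enough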;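 also: 0% = enzyme with substrate and 100% = substrate without enzyme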
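test system = HEK293T-derived human Csn5 enzyme | amount = 0.24 nM Csn5 enzyme, final concentration | medium = Tris/NaCl/DTT buffer, pH 7.5 | schedule = 90 min reaction at room temperature | signal = FP | evaluation = inhibition of Csn5 cleavage, % | compound dosing = single dose of 12.5 µM compound with 0.25% DMSO | probe or stimulus = 10 nM SCFSkp2-Nedd8OG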
SENP1 inh: SENP1 (human) catalytic domain inhibition; recombinant SENP1 catalytic domain, CyPet-SUMO1-YPet FRET cleavage; inhibition, % at 10 µM; 360,000 tested, 0.21% active;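 active = inhibition at least 30% at 10 µM, raw YFP signal under a set limit, fluorescence ratio 0.5 to 1.5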;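 also: 0% = enzyme with DMSO and 100% = no enzyme wells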
Target sequence (Q9P0U3 419-644 limits assumed): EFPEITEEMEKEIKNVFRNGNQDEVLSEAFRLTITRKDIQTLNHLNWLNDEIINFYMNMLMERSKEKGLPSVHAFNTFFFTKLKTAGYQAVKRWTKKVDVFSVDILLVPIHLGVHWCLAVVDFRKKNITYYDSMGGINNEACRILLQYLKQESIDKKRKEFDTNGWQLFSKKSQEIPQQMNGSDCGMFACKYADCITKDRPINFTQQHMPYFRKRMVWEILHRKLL
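material = recombinant human SENP1 catalytic domain, His6-tagged | quantity = 20 pM enzyme | reagent = 25 nM SUMO1 FRET substrate | compound dosing = 10 µM single point, 0.5% DMSO | timing = 50 min enzyme reaction, room temperature, light-protected | detection = FRET, CFP and YFP emission | control set = no-enzyme low, enzyme-DMSO high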
TPT1 inh: blocks Candida albicans tRNA 2'-phosphotransferase. AID 1962. 300,000 tested, 0.81% active. inhibition, % at 5 µM. recombinant caTPT1, FP RNA substrate dephosphorylation;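 active = inhibition above the mean of all tested compounds plus 3 SD, set per screening campaign, cut at about 24% in these data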;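 also: plate controls were DMSO alone for no effect and ferristatin control at 100 nM for full effect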
UBC9 SUMO inh: inhibitors of human SUMOylation (UBC9). HTRF SUMOylation assay, SAE1/SAE2 + UBC9, in vitro. inhibition, % at 35 µM. 290,000 tested, 0.36% active; in the data active = inhibition above about 50%, passing the limit was not always enough
CSN5 deneddyl: Csn5 (human) deneddylation inhibition, single-concentration validation. Csn5 deneddylation of SCF-Nedd8OG, fluorescence polarization, 90 min. shares compounds with CSN inh. 540 tested, 62% active. inhibition, % at 16.6 µM; in the data active = inhibition above about 50%;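 also: 0% = DMSO with enzyme and 100% = no enzyme wells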
MMP-2 counter: blocks human MMP-2 in a CSN deneddylation counter-screen; recombinant MMP-2, FRET substrate fluorescence, 60 min; shares compounds with CSN inh; 540 tested, 33% active; inhibition, % at 16.6 µM;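 active = corrected plate-normalized z-score of 5 or more, or -5 or less, or inhibition of 15% or more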;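 also: plate controls were DMSO wells with enzyme for no effect and buffer wells lacking MMP-2 for full effect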
Thrombin counter: thrombin (bovine) inhibition, counter-screen for CSN hits | 540 tested, 49% active | shares compounds with CSN inh | inhibition, % at 16.6 µM | bovine thrombin cleavage of Ub4-pepOG, fluorescence polarization;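 active = inhibition at or above a set limit, with a fluorescence interference ratio between 0.5 and a set maximum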
Numbers without * were called inactive; i = inactive; . = not tested or not shown; + = active, no number. Hits are enriched below; roughly 1.8% of the tested compounds scored in any of these assays.

SMILES | Rpn11 inh | HNF4A DNA FP | CSN inh | SENP1 inh | TPT1 inh | UBC9 SUMO inh | CSN5 deneddyl | MMP-2 counter | Thrombin counter
Cc1cccc(C(=O)Oc2ccccc2C2C[C@]3(C)CC(=O)NC3N2C(=O)c2cccc(C)c2)c1 (stereo not given in full) | i | -2 | 0 | 0 | -5 | 5 | . | . | .
O=C(Nc1cccc(-c2cnc3ccccc3n2)c1)c1cccc(NC(=O)c2ccco2)c1 | + | 6 | 41* | 3 | 2 | 29 | . | 1 | 17*
Cn1ccc2c(N3c4ccccc4CCc4ccccc43)cc3c(c21)C1CCC3C1 (stereo not given) | i | 5 | 0 | -47 | . | . | . | . | .
CN(C)c1ccc(O)c2c1CC1CC3C(N(C)C)C(=O)C(C(N)=O)=C(O)[C@@]3(O)C(=O)C1=C2O (stereo not given in full) | i | 0 | 2 | 4 | -1 | . | . | . | .
O=C1c2ccccc2C(=O)c2c1cccc2N(CCO)CCO | i | -21 | -8 | -2 | -15 | -6 | . | . | .
Cc1ccc(S(=O)(=O)/N=C2/NC(=O)/C(=C/c3cc([N+](=O)[O-])ccc3O)S2)cc1 | . | 25 | 55* | 27 | 64* | 13 | 53* | -44* | 31*
CCN(CC)c1ccc(C=Nc2ccc(N(C)C)cc2)c(O)c1 | . | 104 | 42* | -22 | 6 | -59 | 128* | -11 | 37*
O=C1/C(=C/c2cccs2)CCC/C1=C\c1cccs1 | i | 12 | 43* | 5 | 11 | 30 | 92* | -4 | 5
Cc1ccc(S(=O)c2ccc([N+](=O)[O-])c3nonc23)cc1 (stereo not given) | i | 10 | 42* | 46 | . | . | 83* | -50* | 2
CCCCNC(=S)N=Nc1c(O)[nH]c2ccccc12 | i | -2 | -1 | 2 | 1 | -24 | . | . | .
CC(C)(C)[C@H](N)C(=O)N[C@H]1CCC2C3CC=C4C[C@@H](O)CC[C@]4(C)C3CC[C@@]21C (stereo not given in full) | i | 5 | 49* | -3 | . | . | -23 | 3 | 16*
Cc1cc(NC(=O)C23CC4CC(CC(C4)C2)C3)n[nH]1 | i | 0 | 4 | 0 | -2 | -8 | . | . | .
CN(C)c1ccc(C=C2SC(=S)N(Cc3ccco3)C2=O)cc1 | . | 128 | -72 | -27 | . | . | . | . | .
O=C(COC(=O)CNS(=O)(=O)c1ccc(Br)cc1Cl)Nc1ccc(N2CCOCC2)cc1 | i | 6 | 5 | 4 | 1 | . | . | . | .
O=C(Nc1nc(-c2ccco2)c(-c2ccco2)s1)c1ccc(F)cc1F | i | 1 | 45* | -13 | . | . | 103* | 1 | 13
O=C(N/N=C/c1cc(Br)c(Br)o1)c1ccc2c(c1)OCCO2 | i | -8 | 40* | -11 | 15 | 5 | 66* | 13 | 0
CCCCn1c(NC(=O)c2ccccc2Cl)c(C#N)c2nc3ccccc3nc21 | i | 64* | 59* | -22 | 16 | . | 98* | 2 | -36
COc1cc(=O)n(C)c2c(O)cccc12 | i | -3 | -2 | 3 | -2 | 9 | . | . | .
O=C(O)c1ccc(N/N=C/c2c(F)cccc2Cl)cc1 | i | -1 | 2 | -2 | 0 | 17 | . | . | .
CCC/C(C#Cc1ccc(N(C)C)cc1)=C1/c2ccccc2C(=O)N1c1ccccc1 | . | 95 | 53* | -22 | . | . | + | -59* | -74
NC1=NC(=O)/C(=C\c2ccco2)S1 | i | -21 | 36* | 1 | -2 | . | 70* | 17* | -6
Cc1nnsc1C(=O)N/N=C/c1ccc2ccccc2c1O | . | 67* | 68* | 56 | 110* | 1 | 36 | -34* | 77*
COc1ccc(/C=C2\SC(=Nc3ccccc3)NC2=O)cc1 | . | . | . | . | . | 7 | . | . | .
Cc1c(Br)c(=O)oc2c(Br)c(O)c(O)cc12 | i | -42 | 40* | -28 | 0 | 6 | . | 11 | 29*
Cc1ccc(NC(=O)CN2C(=O)S/C(=C/c3ccc(-c4cc(C(=O)O)ccc4C)o3)C2=O)cc1C | i | -13 | 64* | -34 | 7 | 84* | 76* | 18* | 3
SMILES | Rpn11 inh | HNF4A DNA FP | CSN inh | SENP1 inh | TPT1 inh | UBC9 SUMO inh | CSN5 deneddyl | MMP-2 counter | Thrombin counter
CCOc1ccc(C(=O)Nc2cc(-c3nc4ccccc4[nH]3)ccc2Cl)cc1[N+](=O)[O-] | i | 202 | 111* | 4 | -1 | 26 | . | -4 | -7
CCn1c(=O)c([N+](=O)[O-])c(Cl)c2ccccc21 | i | 3 | 0 | 1 | -1 | 27 | . | . | .
Nc1ccc(Cn2ccc3c4c(N)nc(N)nc4ccc32)cc1 | i | -5 | 39* | 6 | . | . | 93* | 0 | 11
CCOC(=O)CSc1nnc(CNC(=O)c2ccc(OC)cc2OC)n1C | i | -2 | 0 | 1 | -5 | 29 | . | . | .
Cc1ccc(S(=O)(=O)N2C[C@H]3C(=O)C[C@@H](c4ccc(Cl)cc4)N(S(=O)(=O)c4ccccc4C)[C@H]3C[C@H]2c2cccc(Cl)c2)cc1 | i | -1 | 10 | 0 | . | . | . | . | .
Cc1c(CCC(=O)O)c(=O)oc2c(C)c3occ(-c4ccc(Br)cc4)c3cc12 | i | -2 | 39* | -8 | . | 13 | 26 | 30* | -5
COc1ccc(N2CCN(C(=O)C(NC(=O)c3c(F)cccc3F)C(C)C)CC2)cc1 (stereo not given) | i | 3 | -1 | -3 | -1 | -4 | . | . | .
COc1cccc(-c2nn(C)c3sc(C(=O)NCc4ccco4)cc23)c1 | i | -3 | -3 | 2 | 6 | 15 | . | . | .
Cc1cc(N2CCN(C)CC2)ccc1NC(=O)c1cccc(S(=O)(=O)N2CCc3ccccc3C2)c1 | i | 6 | 108* | 2 | 1 | -1 | 53* | 8 | -10
CN(C)c1ccc(C(CNC(=O)c2ccccc2)c2c[nH]c3ccccc23)cc1 (stereo not given) | i | 1 | 1 | -8 | 3 | -19 | . | . | .
O=C1OC(c2ccccc2)=CC1=Cc1ccccc1O | i | -1 | 0 | -112 | . | . | . | . | .
COc1cccc(/C=C2\SC(=S)N(NC(=O)c3ccncc3)C2=O)c1 | i | 2 | 6 | 4 | 1 | 14 | . | . | .
Cc1ccc(CN2CCNC(=O)C2CC(=O)NCc2cc(C)n(C)n2)cc1 (stereo not given) | i | -5 | 2 | -7 | -5 | 13 | . | . | .
CCCCCCCCCCCCCCCC(O)C(N)CO (stereo not given) | i | 47* | 53* | 0 | -2 | 8 | -18 | 1 | 0

High-throughput results deposited in PubChem by several laboratories.
